ChEMBL document CHEMBL1123134, “Diterpenoid sweeteners. Synthesis and sensory evaluation of stevioside analogues with improved organoleptic properties” (1985)

Experiments:
Format in all cases: functional
[1] = species: Homo sapiens; test: Sensory evaluation was done at a concentration of 1000 p.p.m. against property of sweetness.
Outline: (§1)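 Aqueous sample solutions were tasted at about pH 7, so carboxylic acids were in ionized form.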

[2] = species: Homo sapiens; test: Sensory evaluation was done at a concentration of 1000 p.p.m. against other properties.; outline: as §1
[3] = species: Homo sapiens; test: Sensory evaluation was done for sweetness at a concentration of 1000 p.p.m. against compound potency calculated on a molar basis.
Outline: (§2)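 Solutions were tasted at about pH 7. Sweetness potency was expressed two ways: Pw, calculated on a weight basis, and Pm, calculated on a molar basis.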

[4] = species: Homo sapiens; test: Sensory evaluation was done for sweetness at a concentration of 1000 p.p.m. against sample intensity relative to 10% sucrose.; outline: as §1
[5] = species: Homo sapiens; test: Sensory evaluation was done at a concentration of 1000 p.p.m. against property of bitterness.; outline: as §1
[6] = species: Homo sapiens; test: Sensory evaluation was done for sweetness at a concentration of 1000 p.p.m. against compound potency calculated on weight basis.; outline: as §2
[7] = species: Homo sapiens; test: Sensory evaluation was done at a concentration of 550 p.p.m. against property of sweetness.; outline: as §1
[8] = species: Homo sapiens; test: Sensory evaluation was done at a concentration of 550 p.p.m. against other properties.; outline: as §1
[9] = species: Homo sapiens; test: Sensory evaluation was done for sweetness at a concentration of 550 p.p.m. against sample intensity relative to 10% sucrose.
Outline: (§3)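 Sweetness tasted in solutions held near pH ~7, so carboxylic acids are ionized. Potency is reported two ways: on a weight basis (Pw) and on a molar basis (Pm).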

[10] = species: Homo sapiens; test: Sensory evaluation was done for sweetness at a concentration of 550 p.p.m. against compound potency calculated on weight basis.; outline: as §3
[11] = species: Homo sapiens; test: Sensory evaluation was done at a concentration of 550 p.p.m. against property of bitterness.; outline: as §1
[12] = species: Homo sapiens; test: Sensory evaluation was done for sweetness at a concentration of 550 p.p.m. against compound potency calculated on a molar basis.; outline: as §3
[13] = species: Homo sapiens; test: Sensory evaluation was done for sweetness at a concentration of 650 p.p.m. against sample intensity relative to 10% sucrose.; outline: as §3
[14] = species: Homo sapiens; test: Sensory evaluation was done at a concentration of 650 p.p.m. against property of sweetness.; outline: as §1
[15] = species: Homo sapiens; test: Sensory evaluation was done for sweetness at a concentration of 650 p.p.m. against compound potency calculated on weight basis.; outline: as §3
[16] = species: Homo sapiens; test: Sensory evaluation was done for sweetness at a concentration of 650 p.p.m. against compound potency calculated on a molar basis.; outline: as §3
[17] = species: Homo sapiens; test: Sensory evaluation was done at a concentration of 650 p.p.m. against other properties.; outline: as §1
[18] = species: Homo sapiens; test: Sensory evaluation was done at a concentration of 650 p.p.m. against property of bitterness.; outline: as §1
[19] = species: Homo sapiens; test: Sensory evaluation was done for sweetness at a concentration of 615 p.p.m. against sample intensity relative to 10% sucrose.; outline: as §3
[20] = species: Homo sapiens; test: Sensory evaluation was done for sweetness at a concentration of 615 p.p.m. against compound potency calculated on weight basis.; outline: as §3
[21] = species: Homo sapiens; test: Sensory evaluation was done at a concentration of 615 p.p.m. against property of bitterness.; outline: as §1
[22] = species: Homo sapiens; test: Sensory evaluation was done at a concentration of 615 p.p.m. against other properties.; outline: as §1
[23] = species: Homo sapiens; test: Sensory evaluation was done for sweetness at a concentration of 615 p.p.m. against compound potency calculated on a molar basis.; outline: as §3
[24] = species: Homo sapiens; test: Sensory evaluation was done at a concentration of 615 p.p.m. against property of sweetness.; outline: as §1
[25] = species: Homo sapiens; test: Sensory evaluation was done for sweetness at a concentration of 534 p.p.m. against compound potency calculated on weight basis.; outline: as §3
[26] = species: Homo sapiens; test: Sensory evaluation was done for sweetness at a concentration of 534 p.p.m. against sample intensity relative to 10% sucrose.; outline: as §3
[27] = species: Homo sapiens; test: Sensory evaluation was done for sweetness at a concentration of 534 p.p.m. against compound potency calculated on a molar basis.; outline: as §3
[28] = species: Homo sapiens; test: Sensory evaluation was done at a concentration of 534 p.p.m. against property of bitterness.; outline: as §1
[29] = species: Homo sapiens; test: Sensory evaluation was done at a concentration of 534 p.p.m. against property of sweetness.; outline: as §1
[30] = species: Homo sapiens; test: Sensory evaluation was done at a concentration of 534 p.p.m. against other properties.; outline: as §1
[31] = species: Homo sapiens; test: Sensory evaluation was done at a concentration of 500 p.p.m. against other properties.; outline: as §1
[32] = species: Homo sapiens; test: Sensory evaluation was done for sweetness at a concentration of 500 p.p.m. against compound potency calculated on a molar basis.; outline: as §3
[33] = species: Homo sapiens; test: Sensory evaluation was done for sweetness at a concentration of 500 p.p.m. against sample intensity relative to 10% sucrose.; outline: as §3
[34] = species: Homo sapiens; test: Sensory evaluation was done at a concentration of 500 p.p.m. against property of sweetness.; outline: as §1
[35] = species: Homo sapiens; test: Sensory evaluation was done for sweetness at a concentration of 500 p.p.m. against compound potency calculated on weight basis.; outline: as §3
[36] = species: Homo sapiens; test: Sensory evaluation was done at a concentration of 500 p.p.m. against property of bitterness.; outline: as §1
[37] = species: Homo sapiens; test: Sensory evaluation was done at a concentration of 750 p.p.m. against other properties.; outline: as §1
[38] = species: Homo sapiens; test: Sensory evaluation was done for sweetness at a concentration of 750 p.p.m. against compound potency calculated on a molar basis.; outline: as §3
[39] = species: Homo sapiens; test: Sensory evaluation was done at a concentration of 750 p.p.m. against property of bitterness.; outline: as §1
[40] = species: Homo sapiens; test: Sensory evaluation was done for sweetness at a concentration of 750 p.p.m. against sample intensity relative to 10% sucrose.; outline: as §3
[41] = species: Homo sapiens; test: Sensory evaluation was done for sweetness at a concentration of 750 p.p.m. against compound potency calculated on weight basis.; outline: as §3
[42] = species: Homo sapiens; test: Sensory evaluation was done at a concentration of 750 p.p.m. against property of sweetness.; outline: as §1

C=C1C[C@@]23CC[C@H]4[C@@](C)(CCC[C@@]4(C)C(=O)[O-])[C@@H]2CC[C@]1(O[C@@H]1O[C@@H](CO)[C@@H](O)[C@H](O)[C@@H]1O[C@@H]1O[C@@H](CO)[C@@H](O)[C@H](O)[C@@H]1O)C3.[Na+] [Steviolbioside]
Sensory evaluation [1]: 65
Sensory evaluation [2]: 0
Pm [3]: 190
Ip [4]: 1
Sensory evaluation [5]: 35
Pw [6]: 100

C=C1C[C@@]23CC[C@H]4[C@@](C)(CCC[C@@]4(C)C(=O)OC(CCC(=O)[O-])C(=O)O)[C@@H]2CC[C@]1(O[C@@H]1O[C@@H](CO)[C@@H](O)[C@H](O)[C@@H]1O[C@@H]1O[C@@H](CO)[C@@H](O)[C@H](O)[C@@H]1O)C3.[Na+] (some centres not stated)
Sensory evaluation [7]: 84
Sensory evaluation [8]: 10
Ip [9]: 0.9
Pw [10]: 160
Sensory evaluation [11]: 2
Pm [12]: 380

C=C1C[C@@]23CC[C@H]4[C@@](C)(CCC[C@@]4(C)C(=O)OCCCP(=O)([O-])O)[C@@H]2CC[C@]1(O[C@@H]1O[C@@H](CO)[C@@H](O)[C@H](O)[C@@H]1O[C@@H]1O[C@@H](CO)[C@@H](O)[C@H](O)[C@@H]1O)C3.[Na+]
Ip [13]: 0.8
Sensory evaluation [14]: 87
Pw [15]: 120
Pm [16]: 280
Sensory evaluation [17]: 5
Sensory evaluation [18]: 8

C=C1C[C@@]23CC[C@H]4[C@@](C)(CCC[C@@]4(C)C(=O)OCCC(N)C(=O)O)[C@@H]2CC[C@]1(O[C@@H]1O[C@@H](CO)[C@@H](O)[C@H](O)[C@@H]1O[C@@H]1O[C@@H](CO)[C@@H](O)[C@H](O)[C@@H]1O)C3 (some centres not stated)
Ip [19]: 1.2
Pw [20]: 200
Sensory evaluation [21]: 35
Sensory evaluation [22]: 5
Pm [23]: 420
Sensory evaluation [24]: 60

C=C1C[C@@]23CC[C@H]4[C@@](C)(CCC[C@@]4(C)C(=O)OCCCS(=O)(=O)[O-])[C@@H]2CC[C@]1(O[C@H]1O[C@H](CO)[C@@H](O)[C@H](O)[C@H]1O[C@@H]1O[C@H](CO)[C@@H](O)[C@H](O)[C@H]1O)C3.[Na+]
Pw [25]: 160
Ip [26]: 0.8
Pm [27]: 360
Sensory evaluation [28]: 4
Sensory evaluation [29]: 92
Sensory evaluation [30]: 4

C=C1C[C@@]23CC[C@H]4[C@@](C)(CCC[C@@]4(C)C(=O)O[C@@H]4O[C@H](CO)[C@@H](O)[C@H](O)[C@H]4O)[C@@H]2CC[C@]1(O[C@@H]1O[C@H](CO)[C@@H](O)[C@H](O)[C@H]1O[C@@H]1O[C@H](CO)[C@@H](O)[C@H](O)[C@H]1O)C3 [STEVIOSIDE]
Sensory evaluation [31]: 8
Pm [32]: 440
Ip [33]: 0.9
Sensory evaluation [34]: 62
Pw [35]: 190
Sensory evaluation [36]: 30

COC(=O)[C@H](Cc1ccccc1)NC(=O)[C@@H](N)CC(=O)O [ASPARTAME]
Sensory evaluation [37]: 0
Pm [38]: 85
Sensory evaluation [39]: 0
Ip [40]: 1
Pw [41]: 130
Sensory evaluation [42]: 100
